Results gathered from unrelated publications.
Protocols differ between the studies behind these lines. ≈ marks a conversion by molar mass, not a printed value.

| SMILES | target or system | test | system | conditions | measurement | result |
| --- | --- | --- | --- | --- | --- | --- |
| Cc1ccc2nc(-c3ccc(Cl)c(Cl)c3)n(Cc3ccccc3)c2c1 | Staphylococcus aureus | microbial growth, broth dilution | ATCC43300 MRSA | drug-resistant strain | MIC | 32 µg/mL (≈ 87.1 µM) |
| COC(=O)c1cc(-c2cccc(NC(=S)Nc3ccc(F)cc3)c2)on1 | Escherichia coli | microbial growth, broth dilution | ATCC25922 | – | MIC | > 64 µg/mL |
| OC[C@@H]1C[C@@H](O)[C@H](n2cnc3c(Cl)ncnc32)O1 | Severe acute respiratory syndrome coronavirus | plaque formation, inhibitor | Vero C1008 | – | IC50 | > 300 µM |
| O=C(NCCc1c[nH]c2ccccc12)C(=O)c1cn(Cc2ccc(F)cc2)c2ccccc12 | C4-2 | cell growth or viability, MTT | – | – | IC50 | > 100 µM |
| C=CCn1c(-c2ccc(OC)c(OC)c2)nc2ccccc21 | Staphylococcus aureus | microbial growth, broth dilution | ATCC43300 MRSA | drug-resistant strain | MIC | 128 µg/mL (≈ 435 µM) |
| COc1ccc2c(C(=O)C(=O)NCCc3c[nH]c4ccccc34)cn(Cc3ccc(Cl)cc3)c2c1 | C4-2 | cell growth or viability, MTT | – | – | IC50 | > 100 µM |
| Cc1ccc2nc(-c3ccc(F)cc3)[nH]c2c1 | Staphylococcus aureus | microbial growth, broth dilution | ATCC43300 MRSA | drug-resistant strain | MIC | 128 µg/mL (≈ 566 µM) |
| Nc1ncnc2c([C@@H]3N[C@H](CO)[C@@H](O)[C@H]3O)c[nH]c12 | Severe acute respiratory syndrome coronavirus | viral replication, inhibitor | Vero 76 | 0.3 µM | inhibition | 0.9% |
| Cc1ccc2nc(-c3ccc(Cl)cc3Cl)[nH]c2c1 | Staphylococcus aureus | microbial growth, broth dilution | ATCC43300 MRSA | drug-resistant strain | MIC | 128 µg/mL (≈ 462 µM) |
| Cc1c2cnccc2c(C)c2c1c1ccccc1n2Cc1ccccc1 | MDA-MB-468 | cell growth or viability, MTT | – | – | IC50 | 18 µM |
| CSc1ncnc2c1ncn2[C@@H]1O[C@H](CO)[C@@H](O)[C@H]1O | Severe acute respiratory syndrome coronavirus | plaque formation, inhibitor | Vero C1008 | – | IC50 | > 300 µM |
| Cc1ccc2nc(-c3cc(Br)ccc3O)[nH]c2c1 | Staphylococcus aureus | microbial growth, broth dilution | ATCC43300 MRSA | drug-resistant strain | MIC | 128 µg/mL (≈ 422 µM) |
| OC[C@H]1O[C@@H](n2cnc3c(Cl)ncnc32)C[C@@H]1O | Severe acute respiratory syndrome coronavirus | plaque formation, inhibitor | Vero C1008 | – | IC50 | > 300 µM |
| COC(=O)c1cc(-c2cccc(NC(=S)Nc3ccc(F)c(Cl)c3)c2)on1 | Escherichia coli | microbial growth, broth dilution | ATCC25922 | – | MIC | > 64 µg/mL |
| CSc1ccc(-c2nc3ccccc3[nH]2)cc1 | Staphylococcus aureus | microbial growth, broth dilution | ATCC43300 MRSA | drug-resistant strain | MIC | 32 µg/mL (≈ 133 µM) |
| COC(=O)c1cc(-c2cccc(NC(=S)Nc3ccccc3)c2)on1 | Escherichia coli | microbial growth, broth dilution | ATCC25922 | – | MIC | > 64 µg/mL |
| C=CCn1c(-c2ccc(Cl)cc2)nc2ccc(C)cc21 | Staphylococcus aureus | microbial growth, broth dilution | ATCC43300 MRSA | drug-resistant strain | MIC | 32 µg/mL (≈ 113 µM) |
| COC(=O)c1cc(-c2cccc(NC(=S)Nc3ccc(C#N)cc3)c2)on1 | Escherichia coli | microbial growth, broth dilution | ATCC25922 | – | MIC | > 64 µg/mL |
| O=C(O)c1cn(C2CC2)c2cc(N3CCNCC3)c(F)cc2c1=O | Micrococcus luteus | microbial growth | ATCC10240 | 5 µg/mL, 20 h | inhibition zone | 0 mm |
| COC(=O)c1cc(-c2cccc(NC(=O)NCc3ccccc3)c2)on1 | Escherichia coli | microbial growth, broth dilution | ATCC25922 | – | MIC | > 64 µg/mL |
| Cc1ccc2[nH]c3c(c2c1)CCCC3NCCc1ccc(Br)cc1 (stereo not drawn) | Micrococcus luteus | microbial growth, broth dilution | DSM1790 | – | MIC | 2 µg/mL (≈ 5.22 µM) |
| COC(=O)c1cc(-c2cccc(NC(=O)Nc3cccc(F)c3)c2)on1 | Escherichia coli | microbial growth, broth dilution | ATCC25922 | – | MIC | > 64 µg/mL |
| Clc1ccc(-c2nc3ccccc3n2Cc2ccccc2)cc1 | Staphylococcus aureus | microbial growth, broth dilution | ATCC43300 MRSA | drug-resistant strain | MIC | 256 µg/mL (≈ 803 µM) |
| CCOC(=O)c1cc(-c2cccc(NC(=O)Nc3ccc(Cl)c(Cl)c3)c2)on1 | Escherichia coli | microbial growth, broth dilution | ATCC25922 | – | MIC | > 64 µg/mL |
| OCC1CC(n2cnc3c(Cl)ncnc32)C1CO (stereo not drawn) | Severe acute respiratory syndrome coronavirus | plaque formation, inhibitor | Vero C1008 | – | IC50 | > 300 µM |
| COC(=O)c1cc(-c2cccc(NC(=S)Nc3ccccc3Cl)c2)on1 | Escherichia coli | microbial growth, broth dilution | ATCC25922 | – | MIC | > 64 µg/mL |
| CCCCCCCCCOc1ccc2[nH]cc(CCN)c2c1 | HN-6 | cell growth or viability | – | 72 h | IC50 | 15.9 µM |
